Series [1] is described as follows: Intrinsic clearance in CD1 mouse liver microsomes at 0.5 uM in presence of NADPH incubated upto 30 mins by UPLC-MS/MS analysis. The series is classed as ADME, Microsome. The conditions noted are these: 0.5 h. In a few lines:
(§1)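 Compound at 0.5 μM incubated with female CD1 mouse, male Sprague-Dawley rat or pooled human liver microsomes (0.5 mg/mL, 50 mM potassium phosphate, pH 7.4). Reaction started with excess NADPH. Samples taken at 0-30 min, quenched in acetonitrile, analysed by UPLC-MS/MS. Verapamil used as control, single time course.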
In general terms: Microsomes from liver hold many membrane-bound enzymes, among them those of drug oxidation.

A further series deals with MRC5. The series can be described thus: Antiproliferative activity against human MRC5 cells assessed as reduction in cell viability after 68 hrs by resazurin dye based fluorescence assay. The note with it: MRC5, 68 h. The method in brief:
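MRC-5 fibroblasts plated overnight as monolayers, exposed to compound pre-diluted in MEM for 68 h. Resazurin then added (final 50 μM) for 3 h, fluorescence read at ex 528/em 590 nm. Signal converted to % inhibition against high- and no-inhibition controls. Plates accepted at Z' > 0.5.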
Background: Alamar Blue is a resazurin reagent that responds to reducing activity.

Series [2] in a line: Intrinsic clearance in human liver microsomes at 0.5 uM in presence of NADPH incubated upto 30 mins by UPLC-MS/MS analysis. The note with it: 0.5 h. The series is classed as ADME, Microsome. The method in brief: as §1
Series [3] is described as follows: Volume of distribution at steady state in Sprague-Dawley rat at 1 mg/kg, iv administered as bolus dose by UPLC-MS/MS analysis. The series is classed as ADME, organism-based. The conditions noted are these: Sprague-Dawley, in vivo, read-out: Vdss. In a few lines:
(§2)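 Male Sprague Dawley rats (n=3/route) received an iv bolus solution at 1 mg free base/kg (5 mL/kg; 5% DMSO in saline). Blood sampled from 5 min to 30 or 48 h post-dose, mixed with two volumes water, frozen, then analysed by UPLC-MS/MS. Parameters derived from the blood concentration-time curve.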

In another series the test system is Plasmodium falciparum. The series can be described thus: Antiplasmodial activity against chloroquine-sensitive Plasmodium falciparum 3D7 infected in human red blood cells assessed as growth inhibition by SYBR Green fluorescence assay. The format is functional, organism-based, RBC. The note with it: 3D7, Erythrocyte. In a few lines: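 P. falciparum 3D7 grown in 5% human red cells in RPMI 1640 (pH 7.3) with 0.5% Albumax II, hypoxanthine and gentamicin at 37°C under 1% O₂/3% CO₂. Growth measured by SYBR green fluorescence (ex 485/em 528 nm), with mefloquine as assay control. EC50 calculated.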

A short description of series [4]: AUC in Sprague-Dawley rat at 3 mg/kg, po administered via gavage by UPLC-MS/MS analysis. The note with it: in vivo. Set-up: dose 3 mg/kg. The format is ADME, organism-based. The method in brief:
(§3)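 Oral gavage solution, 3 mg free base/kg (10 mL/kg; 0.5% w/v HPMC, 0.4% v/v Tween 80, 0.5% v/v benzyl alcohol), given to male Sprague Dawley rats (n=3). Blood taken at 5, 15, 30 min and 1, 2, 4, 6, 8, 24, 30 h, mixed with two volumes water, analysed by UPLC-MS/MS.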

A short description of series [5]: Half-life in Sprague-Dawley rat at 1 mg/kg, iv administered as bolus dose by UPLC-MS/MS analysis. The format is ADME, organism-based. The note with it: Sprague-Dawley, in vivo. The method in brief: as §2
Series [6] in a line: Clearance in Sprague-Dawley rat blood at 1 mg/kg, iv administered as bolus dose by UPLC-MS/MS analysis. The series is classed as ADME, organism-based. The method in brief:
as §2

Series [7] can be described thus: Intrinsic clearance in Sprague-Dawley rat liver microsomes at 0.5 uM in presence of NADPH incubated upto 30 mins by UPLC-MS/MS analysis. The series is classed as ADME, Microsome. The conditions noted are these: 0.5 h. In a few lines:
as §1

The nature of series [8]: Kinetic aqueous solubility of the compound by laser nephelometry. The series is classed as physicochemical. The conditions noted are these: read-out: Kinetic_solubility. The method in brief:
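Kinetic solubility measured by laser nephelometry. DMSO serial dilutions diluted into water to give final 100–5 μg/mL at 1.0% DMSO. Read immediately, in triplicate aliquots.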

Series [9] is described as follows: Tmax in Sprague-Dawley rat at 3 mg/kg, po administered via gavage by UPLC-MS/MS analysis. The series is classed as ADME, organism-based. The note with it: in vivo. In a few lines: as §3
Series [10] has as its system Plasmodium berghei. The experiment in a line: Antiplasmodial activity against Plasmodium berghei ANKA infected in NMRI mouse assessed as survival days at 1 mg/kg, po QD for 4 days. The series is classed as functional. The note with it: time 4 day.
A short description of series [11]: Cmax in Sprague-Dawley rat at 3 mg/kg, po administered via gavage by UPLC-MS/MS analysis. The format is ADME, organism-based. Also on record: route oral, dose 3 mg/kg. The note with it: in vivo. The method in brief: as §3
Series [12] can be described thus: Oral bioavailability in Sprague-Dawley rat at 3 mg/kg administered via gavage by UPLC-MS/MS analysis. The series is classed as ADME, organism-based. The note with it: in vivo. The method in brief: as §3
A short description of series [13]: Permeability of the compound at 10 uM incubated for 5 hrs by UPLC-MS/MS analysis based PAMPA method. The format is ADME. The conditions noted are these: read-out: permeability. The method in brief: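 PAMPA run on a lipid-oil-lipid tri-layer filter at pH 7.4. Compound at 10 μM in PBS (DMSO ≤5%) in donor wells, PBS in acceptor wells, kept 5 h at room temperature. Both compartments quantified by UPLC-MS/MS. Data accepted only when recovery exceeded 70%.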
In general terms: The PAMPA barrier holds no transporters, so it reflects passive diffusion.

Series [14] concerns Plasmodium berghei. The experiment in a line: Antiplasmodial activity against Plasmodium berghei ANKA infected in NMRI mouse assessed as reduction in parasitemia at 1 mg/kg, po QD for 4 days. The series is classed as functional. Set-up: scale not given: the % may be the effect or the level left. The conditions noted are these: time 4 day. The method in brief:
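Female NMRI mice (n=3 per group, randomized, not blinded) infected with GFP-transfected P. berghei ANKA. Oral dosing once daily for 4 days in 10% DMSO/40% PEG400/50% water or HPMC suspension vehicle. Parasitaemia measured by flow cytometry on blood collected 96 h after infection. Mice watched for toxicity over 4 h post-dose each day.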

Converted amounts (≈) assume the structure as drawn. Some results are limits rather than exact numbers.

One may read the EC50 as the concentration needed to bring the measured effect to its halfway point. For orientation: AUC means the area under the concentration-time curve, a measure of exposure. What is called half-life is how long it takes for the measured level to halve. For orientation: clearance means the volume of plasma or blood freed of the substance per unit of time. A word on the Tmax: it is the time from dosing to the highest level. Broadly, the Cmax is the peak of the concentration-time curve. Broadly, the bioavailability is dose-corrected exposure relative to a reference, in per cent. As for `O=C(NCCN1CCCC1)c1cc(-c2ccc(CN3CCOCC3)cc2F)nc2ccc(F)cc12`, the CLH was less than 0.5 mL/min/g in series [1], 1.5 mL/min/g in series [2] and less than 0.5 mL/min/g in series [7]. Further, the EC50 is 41 µM with MRC5 and 0.002 µM in the series on Plasmodium falciparum. Moreover, the Vd in [3] turned out to be 10 L/kg. Also, the AUC in series [4] was 507 ng·h/mL. The molecule also had a half-life in series [5] of 4 h. In series [6], the clearance came to 32 mL/min/kg. In addition, the solubility kinetic in series [8] came out at 208 µM (≈ 100 µg/mL). The Tmax in series [9] is 8 h. In the series on Plasmodium berghei [10], the Survival was 14 days. In series [11], this molecule returned a Cmax of 29 ng/mL. The bioavailability in [12] came out at 33%. In series [13], the Papp at 5 h, 10 µM stood at 13.2 ×10⁻⁶ cm/s. In addition, the Activity in the series with Plasmodium berghei [14] amounted to 99.9%.
